# According to PubChem BioAssay:
# Active and inactive are the calls of the source.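 Rule for the calls, unless noted: active = inhibition at or above 50% at 10 µM; inactive = inhibition below 50%.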
# Columns and labels:
# [1] = inhibitors of TNFa-induced NFkB p65 translocation, primary screen, imaging, HUVEC, MLSMR starter and 10KST1 sets (AID 438;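 active = inhibition above 20% together with a positive visual image hit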;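 note: compound added about 3h40 before a 20 min TNFalpha stimulation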;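 for inhibition: signal is the nuclear over cytoplasmic p65 intensity ratio per well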); conditions: HUVEC TNFa-induced p65 nuclear translocation; cell count: measured here: nuclei count (cytotoxicity indicator), at 2.08 µM; inhibition: at 2 µM, stronger effect = higher value, 0% TNFa-plus-vehicle, 100% no-TNFa wells
# [2] = inhibitors of mutant huntingtin aggregation, primary screen, imaging, exon1htt(103Q)mCFP cells, high-content imaging (AID 483;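 active = visual image review flags a hit and inhibition of aggregation exceeds 20%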;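 note: compound exposure lasted 3 days before fixation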;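 for nuclei count: percent of the per-plate median nuclei count of sample wells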); conditions: exon1htt(103Q)mCFP cell line, aggregate imaging, at 2 µM; inhibition of aggregation: stronger effect = higher value; nuclei count: measured here: cell count, toxicity
# [3] = inhibitors of E-selectin induction by TNFa, primary screen, imaging, HUVEC, immunofluorescence, MLSMR starter and 10KST1 sets (AID 487;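 active = visually confirmed hit in the image check and inhibition above 20%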;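 for inhibition: signal is fraction of cell area covered by stained E-selectin grains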;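 for nuclei count: 100% = median nuclei count of all wells on the same plate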); conditions: HUVEC TNFalpha-induced E-selectin immunofluorescence imaging, at 2 µM; inhibition: stronger effect = higher value; nuclei count: measured here: cell number, toxicity
# [4] = target: Voltage-gated potassium channel subunit beta-2 (Rattus norvegicus) (UniProt P62483); experiment: KvBeta enzyme negative modulators, primary screen, biochemical, NADPH fluorescence (AID 622;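 active = fluorescence slope higher than the sample average by over 3 SD, cut at about -0.22 in these data, passing the limit was not always enough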;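 note: slope of raw intensity against log time taken from 70 to 1610 s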); conditions: recombinant KvBeta, 4-cyanobenzaldehyde reduction, at 10 µM, stronger effect = higher value
# [5] = target: Voltage-gated potassium channel subunit beta-2 (Rattus norvegicus) (UniProt P62483); experiment: KvBeta positive modulators, primary screen, biochemical, NADPH fluorescence (AID 623;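 active = NADPH fluorescence slope more negative than the mean of all samples by about 3 SD, 99.7% confidence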;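 note: fluorescence intensity change per second fitted from 20 to 320 s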); conditions: Recombinant KvBeta, NADPH fluorescence decrease slope, 10 min; at 10 µM; stronger effect = lower value
# [6] = target: Muscarinic acetylcholine receptor M4 (Homo sapiens) (UniProt P08173); experiment: compounds altering M4/GIRK thallium flux, either direction, primary screen, M4 allosteric agonist project, cell-based, HEK293 M4/GIRK, BTC-AM (AID 625;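 active = fluorescence slope after compound addition differing from the mean of all tested samples at 99.7% confidence, mostly higher but some lower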;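 note: thallium influx through GIRK channels coupled to M4 in HEK293 cells with BTC-AM dye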); conditions: at 10 µM, actives lie on both sides
# Summary of the method: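 Material: M4/GIRK1/GIRK2 stable HEK293 cell line. Medium: pH 7.3 thallium assay buffer. Dosing: single compound concentration, 10 µM final. Schedule: 1 h dye loading, 2 min kinetic read. Measured by: kinetic fluorescence with BTC-AM dye. Read-out: post-addition slope, 15–24 s, of baseline-normalized fluorescence. Benchmarks: carbachol and DMSO controls.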
# [7] = inhibitors of Sendai virus-induced IRF3 signaling, primary screen, TLR/RLR signaling modifier project, cell-based, Sendai virus stimulus, luciferase, 10K MLSCN set (AID 602276); conditions: HEK293 RL24 IRF3 luciferase reporter, at 10 µM, stronger effect = higher value;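 note: firefly luciferase from ISG56 promoter only with Renilla not read in this screen; 0% = Sendai virus plus DMSO and 100% = medium plus DMSO without virus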
# [8] = inhibitors of poly I:C-induced TLR3 signaling, primary screen, cell-based, poly I:C stimulus, luciferase, 10K MLSCN set (AID 602277;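 active = inhibition of the reporter signal at or above 50%; inactive = inhibition below 50%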); conditions: HEK293-TLR3 RL24 IRF3 luciferase reporter, at 10 µM, stronger effect = higher value
# Muscarinic acetylcholine receptor M4 (Homo sapiens), sequence (P08173 whole entry, looked up): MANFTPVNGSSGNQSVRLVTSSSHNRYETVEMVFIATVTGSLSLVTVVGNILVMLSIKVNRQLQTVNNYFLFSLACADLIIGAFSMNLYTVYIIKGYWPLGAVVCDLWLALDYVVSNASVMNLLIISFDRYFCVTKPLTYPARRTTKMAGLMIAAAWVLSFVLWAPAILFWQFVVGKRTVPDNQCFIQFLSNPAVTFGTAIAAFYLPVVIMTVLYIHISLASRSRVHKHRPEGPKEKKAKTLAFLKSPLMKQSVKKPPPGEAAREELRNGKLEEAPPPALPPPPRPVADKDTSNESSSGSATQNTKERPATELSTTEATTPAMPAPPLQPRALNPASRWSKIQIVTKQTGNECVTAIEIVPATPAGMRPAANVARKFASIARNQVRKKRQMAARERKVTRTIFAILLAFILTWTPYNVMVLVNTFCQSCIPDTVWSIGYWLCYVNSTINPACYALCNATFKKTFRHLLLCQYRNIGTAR
# Voltage-gated potassium channel subunit beta-2 (Rattus norvegicus), sequence (P62483 whole entry, looked up): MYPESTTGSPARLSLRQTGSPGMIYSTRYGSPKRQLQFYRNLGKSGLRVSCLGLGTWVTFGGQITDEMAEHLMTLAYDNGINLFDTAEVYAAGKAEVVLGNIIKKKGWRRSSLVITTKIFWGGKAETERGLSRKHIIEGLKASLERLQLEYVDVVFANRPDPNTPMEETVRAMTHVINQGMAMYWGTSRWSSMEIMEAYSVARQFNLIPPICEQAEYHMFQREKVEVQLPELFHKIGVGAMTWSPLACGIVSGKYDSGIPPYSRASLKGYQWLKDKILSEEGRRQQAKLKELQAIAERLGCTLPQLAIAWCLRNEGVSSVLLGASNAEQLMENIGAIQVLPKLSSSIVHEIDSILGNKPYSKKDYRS
Structure (SMILES),cell count [1],inhibition [1],inhibition of aggregation [2],nuclei count [2],inhibition [3],nuclei count [3],fluorescence slope [4],NADPH fluorescence slope [5],fluorescence slope [6],inhibition [7],inhibition [8]
Cc1ccc2cc(CN(CC(C)C)C(=O)C3CCCO3)c(=O)[nH]c2c1 (stereo not drawn),510,6.3% (inactive),12% (inactive),90%,-62.4% (inactive),147%,-0.565 (inactive),6.7e-05 (inactive),0.00521 (inactive),3.89% (inactive),26.4% (inactive)
O=C(NCc1ccco1)c1cc2n(n1)C(C(F)(F)F)CC(c1ccc(F)cc1)N2 (stereo not drawn),405,6.5% (inactive),-12.7% (inactive),109%,8.6% (inactive),103%,-0.557 (inactive),-7.3e-06 (inactive),0.00537 (inactive),3.11% (inactive),12.1% (inactive)
Cc1[nH]c(=O)[nH]c(=O)c1S(=O)(=O)Nc1ccc(Oc2ccccc2)cc1,638,-3.2% (inactive),-7.6% (inactive),117%,-25.8% (inactive),107%,-0.574 (inactive),-2.9e-05 (inactive),0.00503 (inactive),19.8% (inactive),24.8% (inactive)
O=C(Nc1ccc(N2CCOCC2)c(F)c1)c1ccncc1,262,-3.2% (inactive),0.1% (inactive),99.8%,-30% (inactive),90%,-0.451 (inactive),8.4e-05 (inactive),0.00591 (inactive),-9.16% (inactive),-33.6% (inactive)
COC(=O)C1=C(C)Nc2nnnn2C1c1ccc(Cl)cc1Cl (stereo not drawn),433,7.3% (inactive),-5.9% (inactive),105%,1.2% (inactive),105%,-0.482 (inactive),-4.5e-05 (inactive),0.0056 (inactive),13.6% (inactive),19.3% (inactive)
C=CCC(NCc1ccco1)c1ccc(OC)cc1OC (stereo not drawn),697,7.5% (inactive),4.4% (inactive),110%,-94.5% (inactive),108%,-0.597 (inactive),2.3e-05 (inactive),0.00584 (inactive),12.6% (inactive),18.9% (inactive)
Cc1ccc(NC(=O)CSc2nnc(CCCCCNC(=O)OC(C)(C)C)o2)c(C)c1,630,-9.5% (inactive),28.5% (inactive),94.7%,-28.9% (inactive),102%,-0.546 (inactive),-4e-05 (inactive),0.00541 (inactive),14.7% (inactive),12.1% (inactive)
CCn1c(=O)cc(SCC(=O)NCC2CCCO2)c2ccccc21 (stereo not drawn),404,-4.9% (inactive),0% (inactive),97.1%,32.5% (inactive),103%,-0.568 (inactive),-1.6e-05 (inactive),0.00498 (inactive),18.5% (inactive),34.6% (inactive)
